Screening results: PubChem, Johns Hopkins Ion Channel Center
KCNQ1 act: potentiators or activators of KCNQ1 channel, primary screen, cell-based, thallium flux, high-throughput; 310,000 compounds, 0.35% hits; CHO-K1 KCNQ1, thallium flux FluxOR fluorescence; stronger effect = higher value; B-score at 10 µM; Potassium voltage-gated channel subfamily KQT member 1 (Homo sapiens), P51787;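 active means fluorescence ratio B-score, a plate-corrected score, at least three library SD, with initial intensity B-score within 5 SD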
Target sequence (P51787 whole entry, looked up): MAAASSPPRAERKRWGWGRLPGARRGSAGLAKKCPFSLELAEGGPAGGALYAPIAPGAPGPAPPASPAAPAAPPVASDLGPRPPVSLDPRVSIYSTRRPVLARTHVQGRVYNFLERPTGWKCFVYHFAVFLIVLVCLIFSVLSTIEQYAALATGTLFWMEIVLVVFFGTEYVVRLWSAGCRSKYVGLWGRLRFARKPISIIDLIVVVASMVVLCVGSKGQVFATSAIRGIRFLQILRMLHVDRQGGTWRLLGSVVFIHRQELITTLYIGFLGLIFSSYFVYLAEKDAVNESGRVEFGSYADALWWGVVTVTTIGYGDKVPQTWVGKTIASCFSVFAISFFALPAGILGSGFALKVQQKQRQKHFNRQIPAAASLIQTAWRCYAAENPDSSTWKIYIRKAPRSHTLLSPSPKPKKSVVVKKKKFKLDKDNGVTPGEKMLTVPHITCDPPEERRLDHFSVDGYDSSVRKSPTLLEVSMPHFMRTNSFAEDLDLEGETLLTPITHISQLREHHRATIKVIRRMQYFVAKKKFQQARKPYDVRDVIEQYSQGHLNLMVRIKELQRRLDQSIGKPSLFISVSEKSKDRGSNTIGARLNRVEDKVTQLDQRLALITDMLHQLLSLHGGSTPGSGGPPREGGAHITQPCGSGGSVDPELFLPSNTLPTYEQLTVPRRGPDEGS
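Assay system: stable KCNQ1 CHO-K1 line; medium: assay buffer, equal DMSO in all wells; timing: 90 min dye loading and 20 min compound exposure, both at room temperature; technique: kinetic FluxOR thallium fluorescence, 10-s 1-Hz baseline, 110-s post-stimulus read; read-out basis: B score of baseline-normalized fluorescence ratio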
KCNK3 inh: human KCNK3 channel inhibitors, primary screen, CHO cells, FluxOR thallium flux, B-score | FluxOR fluorescence; stronger effect = lower value | B-score at 10 µM | 340,000 compounds, 0.84% hits | AID 602410, 2012;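 active means B-score under library mean minus 4 SD, starting fluorescence ratio at most library mean plus 5 SD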;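 further: more negative B-score means stronger inhibition of thallium flux through KCNK3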
KCNK9 block: KCNK9 potassium channel inhibitors, primary screen, HEK293 cells, thallium flux; Potassium channel subfamily K member 9 (Homo sapiens), Q9NPC2; FluxOR thallium flux fluorescence; stronger effect = lower value; B-score at 10 µM; 310,000 compounds, 1.2% hits;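 active means ratio B-score over 3 SD below the library mean, with starting fluorescence within 5 SD of its mean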;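 further: negative B-score means less thallium flux so channel inhibition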
KCNQ1 inh: inhibitors of human KCNQ1 channel, primary screen, cell-based, thallium flux, high-throughput; Potassium voltage-gated channel subfamily KQT member 1 (Homo sapiens), P51787; CHO-K1 KCNQ1, FluxOR thallium flux fluorescence; stronger effect = higher value; B-score at 10 µM; 310,000 compounds, 1.3% hits; AID 2642, 2010;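 active means compounds whose thallium flux B-score, printed positive for inhibition, exceeds three library SD while starting fluorescence stays within three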;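 further: channel opened by potassium depolarization with thallium stimulus after 20 min compound exposure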
hERG protect: hERG rescue from dofetilide block, primary screen, cell-based, CHO-hERG, FluxOR thallium flux, dofetilide IC70; dofetilide IC70 present; activation (rescue from dofetilide block), less the hit threshold, % at 10 µM; 310,000 compounds, 0.51% hits;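 active means activation above the mean of controls blocked by dofetilide plus 5 SD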;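 further: thallium influx through hERG after potassium depolarization seen as dye fluorescence rise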
KCNQ1 block val: KCNQ1 potassium channel inhibitors, confirmation, cell-based, Tl flux, duplicate; shares compounds with KCNQ1 inh; KCNQ1 cell line, FluxOR thallium flux fluorescence; inhibition, % at 10 µM; 1,600 compounds, 93% hits;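 active means primary screen active, with duplicate mean exceeding buffer control mean plus 3 SD of buffer wells, cut at about 28% in these data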;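 further: 0% = buffer control ratio and 100% = XE991 inhibitor control ratio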
CHO Tl flux: thallium flux effects in parental CHO cells, counter-screen for KCNQ1 inhibitor project, cell-based, Tl flux; fluorescence ratio (Tl flux) at 10 µM; shares compounds with KCNQ1 inh; parental CHO-K1, FluxOR thallium flux fluorescence ratio; stronger effect = lower value; zero means no signal rise above baseline; 1,600 compounds, 21% hits;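 active means mean of duplicate thallium-flux fluorescence ratios in parental host cells more than 5 SD below the buffer control mean, cut at about 0.38 in these data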;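 further: ratio is peak minus minimum fluorescence divided by baseline fluorescence; actives read low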
KCNQ1 APC inh: KCNQ1 channel inhibitors, confirmation, orthogonal assay, cell-based, automated electrophysiology | 490 compounds, 20% hits | shares compounds with KCNQ1 inh | calls only at 10 µM | AID 624120, 2012 | KCNQ1-CHO cells, automated patch clamp current;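 active means KCNQ1 current drop exceeding 3 SD of negative control wells, seen in both duplicate runs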;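 further: steady state current during a 2 s step from -80 to +40 mV; negative values mean current inhibition and positive values mean potentiation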
KCNQ2 inh: KCNQ2 channel inhibition, selectivity assay for KCNQ1 inhibitor project, cell-based. shares compounds with KCNQ1 inh. KCNQ2 cells, FluxOR thallium flux fluorescence. inhibition, % at 10 µM. 1,600 compounds, 71% hits. AID 651746, 2012;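 active means mean percent inhibition of the KCNQ2 thallium signal more than 5 SD above the buffer-only control wells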;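 further: KCNQ2 expressed in CHO cells; 0% = buffer control wells and 100% = XE-991 inhibitor control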
KCNQ1-KCNE1 inh: KCNQ1/KCNE1 channel inhibition, selectivity assay for KCNQ1 inhibitor project, CHO-K1 cells, thallium flux, FluxOR | inhibition, % at 10 µM | 1,600 compounds, 77% hits | FluxOR thallium flux fluorescence | shares compounds with KCNQ1 inh | AID 652147, 2013;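 active means mean percent inhibition of duplicate wells above the buffer-only control mean plus 3 SD of those controls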;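 further: 0% = buffer only wells and 100% = XE-991 inhibitor control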
Numbers without * were called inactive. Hits are enriched below; roughly 3.1% of the tested compounds scored in any of these assays.

What do the screens show for `CN(c1ccccc1C(=O)N1CCN(c2ccccc2F)CC1)S(=O)(=O)c1ccccc1`?
KCNQ1 act: inactive; KCNK3 inh: inactive; KCNK9 block: inactive; KCNQ1 inh: inactive; hERG protect: -9

How did O=C(O)CCCCCNC(=O)OCC1c2ccccc2-c2ccccc21 do in these assays?
KCNQ1 act: inactive; KCNK3 inh: inactive; KCNK9 block: inactive; KCNQ1 inh: inactive; hERG protect: -9

What do the screens show for `FC(F)Sc1ccc(NC(=S)NCc2ccccc2)cc1`?
KCNQ1 act: inactive; KCNK3 inh: inactive; KCNK9 block: inactive; KCNQ1 inh: 8*; hERG protect: -8; KCNQ1 block val: 58*; CHO Tl flux: 0.59; KCNQ2 inh: 93%*; KCNQ1-KCNE1 inh: inactive

Results for CC(=O)Nc1ccc(/C=C2\Sc3ccccc3C2=O)cc1 ?
KCNQ1 act: inactive; KCNK3 inh: inactive; KCNK9 block: inactive; KCNQ1 inh: inactive; hERG protect: -7

What do the screens show for `CCc1ccc(Cn2ncc3c(C(=O)O)cc(C)nc32)cc1`?
KCNK3 inh: inactive

What do the screens show for `O=C(Nc1ccc(Br)cc1)c1ccc(F)c(S(=O)(=O)NCc2cccs2)c1`?
KCNQ1 act: inactive; KCNK3 inh: inactive; KCNK9 block: inactive; KCNQ1 inh: 7*; hERG protect: -18; KCNQ1 block val: 140*; CHO Tl flux: 0.52; KCNQ2 inh: 92%*; KCNQ1-KCNE1 inh: 130%*

How did Nc1ccc2nc3c(=O)n(C4CCCCC4)c(=O)[nH]c3nc2c1 do in these assays?
KCNQ1 act: inactive; KCNK3 inh: inactive; KCNK9 block: inactive; KCNQ1 inh: 24*; hERG protect: -50; KCNQ1 block val: active; CHO Tl flux: 0.1*; KCNQ2 inh: inactive; KCNQ1-KCNE1 inh: inactive

How did COC(=O)C1CCCCN1C(=O)c1cc(COc2cccc3cnccc23)on1 (configuration not stated) do in these assays?
KCNQ1 act: inactive; KCNK3 inh: inactive; KCNK9 block: inactive; KCNQ1 inh: 9*; hERG protect: -22; KCNQ1 block val: 25*; CHO Tl flux: 0.57; KCNQ2 inh: 75%*; KCNQ1-KCNE1 inh: inactive

What do the screens show for `c1ccc(-c2csc3ncnc(N4CCN(Cc5ccc6c(c5)OCO6)CC4)c23)cc1`?
KCNQ1 act: inactive; KCNK3 inh: inactive; KCNK9 block: inactive; KCNQ1 inh: 6*; hERG protect: -21; KCNQ1 block val: 110*; CHO Tl flux: 0.38; KCNQ1 APC inh: inactive; KCNQ2 inh: 113%*; KCNQ1-KCNE1 inh: 116%*

Results for Fc1ccc(CNc2nc(-c3ccccc3)nc3ccccc23)cc1 ?
KCNQ1 act: inactive; KCNK3 inh: inactive; KCNK9 block: inactive; KCNQ1 inh: inactive; hERG protect: -13

What do the screens show for `O=C(Nc1ccc(OC(F)(F)F)cc1)Nc1cccnc1`?
KCNQ1 act: inactive; KCNK3 inh: inactive; KCNK9 block: inactive; KCNQ1 inh: 6*; hERG protect: -7; KCNQ1 block val: 40*; CHO Tl flux: 0.48; KCNQ2 inh: inactive; KCNQ1-KCNE1 inh: inactive

How did COCCNC(=O)c1ccccc1NC(=O)c1cccc([N+](=O)[O-])c1C do in these assays?
KCNQ1 act: inactive; KCNK3 inh: inactive; KCNK9 block: inactive; KCNQ1 inh: inactive; hERG protect: 3

Results for O=C(CN1CCOCC1)Nc1ccc([N+](=O)[O-])cc1 ?
KCNQ1 act: inactive; KCNK3 inh: inactive; KCNK9 block: inactive; KCNQ1 inh: inactive; hERG protect: -1

How did O=c1c2ccccc2nnn1CSc1nc2ccccc2c(=O)n1Cc1ccco1 do in these assays?
KCNQ1 act: inactive; KCNK3 inh: inactive; KCNK9 block: inactive; KCNQ1 inh: inactive; hERG protect: -7

How did Cn1c(N)c(C(=O)COC(=O)C2CC(=O)N(Cc3ccccc3)C2)c(=O)n(C)c1=O (configuration not stated) do in these assays?
KCNQ1 act: inactive; KCNK3 inh: inactive; KCNK9 block: inactive; KCNQ1 inh: 6*; hERG protect: -18; KCNQ1 block val: 0; CHO Tl flux: 0.45; KCNQ2 inh: 60%*; KCNQ1-KCNE1 inh: inactive

Results for O=C(Cn1ccccc1=O)Nc1ccc(Cl)c(S(=O)(=O)N2CCCCC2)c1 ?
KCNK3 inh: inactive

What do the screens show for `CCCCNc1c2c3c(cccc3n(C)c1=O)C(=O)c1ccccc1-2`?
KCNQ1 act: inactive; KCNK3 inh: inactive; KCNK9 block: inactive; KCNQ1 inh: 29*; hERG protect: -38; KCNQ1 block val: active; CHO Tl flux: 0.013*; KCNQ2 inh: inactive; KCNQ1-KCNE1 inh: inactive

What do the screens show for `CCOc1ccc(NC(=S)Nc2ccc3nsnc3c2)cc1`?
KCNQ1 act: inactive; KCNK3 inh: inactive; KCNK9 block: inactive; KCNQ1 inh: 6*; hERG protect: -2; KCNQ1 block val: 82*; CHO Tl flux: 0.49; KCNQ2 inh: 70%*; KCNQ1-KCNE1 inh: 48%*

How did O=C(Cc1ccccc1)Nc1nc(=O)c2ccccc2s1 do in these assays?
KCNQ1 act: inactive; KCNK3 inh: inactive; KCNK9 block: inactive; KCNQ1 inh: inactive; hERG protect: -3
